For this experiment, the target named is T1, Dickkopf-related protein 1 (Homo sapiens, UniProt O94907).
T1 sequence (O94907 whole entry): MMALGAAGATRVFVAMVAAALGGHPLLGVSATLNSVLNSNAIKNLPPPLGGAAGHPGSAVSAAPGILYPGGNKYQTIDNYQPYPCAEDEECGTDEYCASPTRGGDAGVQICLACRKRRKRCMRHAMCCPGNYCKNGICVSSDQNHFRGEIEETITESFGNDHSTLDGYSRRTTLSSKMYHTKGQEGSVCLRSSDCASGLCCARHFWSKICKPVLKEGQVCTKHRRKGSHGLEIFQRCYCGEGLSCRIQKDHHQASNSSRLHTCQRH
Kind of experiment: Inhibition of Dkk1-mediated Wnt/beta-catenin signaling in osteosarcoma cells assessed as potentiation of TCF-luciferase response. In outline:
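Cells were transfected with a TCF-luciferase response element plus a renilla standard as the control read-out. Agonism was read as increased luciferase light output relative to DMSO alone. EC50 values are the average of at least two experiments run in triplicate.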
The EC50 is the concentration that produces a half-maximal response. Turning to `Cc1ccc(-c2ccnc(Nc3ccc(S(N)(=O)=O)cc3)n2)s1` [4-(4-(5-methylthiophen-2-yl)pyrimidin-2-ylamino)benzenesulfonamide], the EC50 was determined as 7.8 µM. As to `NC1CCN(c2nccc(-c3ccc4ccccc4c3)n2)CC1` [1-(4-(naphthalen-2-yl)pyrimidin-2-yl)piperidin-4-amine], the EC50 was determined as 1 µM. Consider `NS(=O)(=O)c1ccc(Nc2nccc(-c3ccc4ccccc4c3)n2)cc1` [4-(4-(naphthalen-2-yl)pyrimidin-2-ylamino)benzenesulfonamide], for which the EC50 worked out at 1 µM. Regarding `NCC1CCN(c2nccc(-c3ccc4ccccc4c3)n2)CC1` [(1-(4-(naphthalen-2-yl)pyrimidin-2-yl)piperidin-4-yl)methanamine], the EC50 is 0.63 µM. On to `CC(=O)NCC1CCN(c2nccc(-c3ccc4ccccc4c3)n2)CC1` [N-((1-(4-(naphthalen-2-yl)pyrimidin-2-yl)piperidin-4-yl)methyl)acetamide], for which the EC50 amounted to 1.9 µM. As to `Cc1ccc(-c2ccnc(N(C)c3ccc(S(N)(=O)=O)cc3)n2)s1` [4-(methyl(4-(5-methylthiophen-2-yl)pyrimidin-2-yl)amino)benzenesulfonamide], the EC50 turned out to be 9.8 µM.

The values are drawn from BindingDB's records for doi:10.1021/jm9014197 (Wyeth Research, 2009).
